According to ChEMBL document CHEMBL4422682, “Synthesis and urease inhibitory potential of benzophenone sulfonamide hybrid in vitro and in silico” (Bioorg Med Chem, 2019):

target: T1, Urease (Canavalia ensiformis, UniProt P07374); assay: Inhibition of jack bean urease assessed as reduction in ammonia production using urea as substrate after 30 mins by indophenol method
Outline: (§1)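 Compounds preincubated with urease (1 U/well) for 15 min at 30 °C. Urea (100 mM, as added) introduced and incubation continued at 30 °C. Ammonia formed was detected by the Weatherburn phenol-hypochlorite method: alkaline reagent (0.5% w/v NaOH, 0.1% NaOCl) and phenol reagent (1% w/v phenol, 0.005% w/v nitroprusside) were added, then 50 min at 30 °C. Absorbance read at 630 nm on a plate reader.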

T1 sequence (P07374 whole entry): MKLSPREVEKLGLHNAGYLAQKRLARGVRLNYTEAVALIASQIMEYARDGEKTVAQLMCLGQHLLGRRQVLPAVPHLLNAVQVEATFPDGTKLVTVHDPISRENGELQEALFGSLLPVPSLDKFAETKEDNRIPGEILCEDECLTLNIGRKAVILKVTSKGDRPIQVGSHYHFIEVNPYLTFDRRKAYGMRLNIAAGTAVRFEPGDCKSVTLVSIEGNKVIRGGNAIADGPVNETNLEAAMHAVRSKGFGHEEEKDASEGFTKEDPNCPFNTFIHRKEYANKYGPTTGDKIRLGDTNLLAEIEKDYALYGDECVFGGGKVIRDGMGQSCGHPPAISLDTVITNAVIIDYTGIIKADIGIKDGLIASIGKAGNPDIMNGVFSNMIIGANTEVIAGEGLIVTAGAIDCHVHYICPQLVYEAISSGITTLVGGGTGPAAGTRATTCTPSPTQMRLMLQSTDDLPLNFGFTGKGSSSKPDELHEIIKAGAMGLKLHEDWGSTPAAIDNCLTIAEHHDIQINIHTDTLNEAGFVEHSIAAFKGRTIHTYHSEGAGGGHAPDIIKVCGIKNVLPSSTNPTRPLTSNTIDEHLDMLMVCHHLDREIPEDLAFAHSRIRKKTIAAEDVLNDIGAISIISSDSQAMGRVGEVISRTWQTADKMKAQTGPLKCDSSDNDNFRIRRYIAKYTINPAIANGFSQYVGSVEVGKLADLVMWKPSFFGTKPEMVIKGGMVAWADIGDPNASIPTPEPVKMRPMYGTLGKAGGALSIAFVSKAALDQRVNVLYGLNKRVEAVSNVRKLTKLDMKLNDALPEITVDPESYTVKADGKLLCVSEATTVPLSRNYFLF

SMILES	IC50 [µM]
NS(=O)(=O)c1ccc(CCNC=C2C(=O)NC(=S)NC2=O)cc1	11.5

target: T1, Urease; assay: Inhibition of jack bean urease using urea as substrate preincubated for 15 mins followed by substrate addition and measured after 10 mins by ELISA; outline: as §1

SMILES	IC50 [µM]
O=[N+]([O-])c1ccc(NC(=S)N/N=C(\c2ccccc2)c2ccc(O)cc2)cc1	26.1
CC(=O)Nc1ccc(S(=O)(=O)Nc2ccc(Br)cc2)cc1	62.4
Oc1ccc(/C(=N/NC(=S)Nc2cccc(Br)c2)c2ccccc2)cc1	8.7

target: Bacterial urease (Bacteria, UniProt Q03284); assay: (§2) Inhibition of bacterial urease using urea as substrate preincubated for 15 mins followed by substrate addition […]; type: protein-complex assay; outline: as §1

SMILES	IC50 [µM]
O=[N+]([O-])c1ccc(S(=O)(=O)N/N=C(\c2ccccc2)c2ccc(O)cc2)cc1	3.9
O=S(=O)(CCCl)N/N=C(\c1ccccc1)c1ccc(O)cc1	55
O=[N+]([O-])c1ccc(S(=O)(=O)NN=C(c2ccccc2)c2ccccc2)c([N+](=O)[O-])c1	69
O=S(=O)(N/N=C(\c1ccccc1)c1ccc(O)cc1)c1cc(Cl)cc(Cl)c1O	4.97
CC(=O)NO [ACETOHYDROXAMIC ACID]	29.2
O=S(=O)(N/N=C(\c1ccccc1)c1ccc(O)cc1)c1ccccc1Cl	16.9
O=S(=O)(N/N=C(\c1ccccc1)c1ccc(O)cc1)c1cc(Cl)c(Cl)cc1Cl	57.9
O=S(=O)(N/N=C(\c1ccccc1)c1ccc(O)cc1)c1cc(Cl)ccc1Cl	31.2
CN(C)c1cccc2c(S(=O)(=O)N/N=C(\c3ccccc3)c3ccc(O)cc3)cccc12	5.7
COc1ccc(S(=O)(=O)N/N=C(\c2ccccc2)c2ccc(O)cc2)cc1	14.5
Cc1ccc([N+](=O)[O-])cc1S(=O)(=O)NN=C(c1ccccc1)c1ccccc1	69
O=S(=O)(N/N=C(\c1ccccc1)c1ccc(O)cc1)c1ccc(Cl)cc1Cl	18
O=S(=O)(NN=C(c1ccccc1)c1ccccc1)c1cc(Cl)cc(Cl)c1O	71.6
O=S(=O)(N/N=C(\c1ccccc1)c1ccc(O)cc1)c1ccccc1	16.3
O=S(=O)(NN=C(c1ccccc1)c1ccccc1)c1ccc(Cl)cc1	66.1
CN(C)c1cccc2c(S(=O)(=O)NN=C(c3ccccc3)c3ccccc3)cccc12	72.2
O=[N+]([O-])c1cccc(S(=O)(=O)N/N=C(\c2ccccc2)c2ccc(O)cc2)c1	13.7
CS(=O)(=O)N/N=C(\c1ccccc1)c1ccc(O)cc1	43.4

target: T2, Bacterial urease (Bacteria, UniProt Q03282+Q03283+Q03284); assay: as §2; type: protein-complex assay; outline: as §1
T2 sequence (Q03282 whole entry): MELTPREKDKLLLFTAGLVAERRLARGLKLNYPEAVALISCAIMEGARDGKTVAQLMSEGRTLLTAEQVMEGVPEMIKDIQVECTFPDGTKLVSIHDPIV
T2 sequence (Q03283 whole entry): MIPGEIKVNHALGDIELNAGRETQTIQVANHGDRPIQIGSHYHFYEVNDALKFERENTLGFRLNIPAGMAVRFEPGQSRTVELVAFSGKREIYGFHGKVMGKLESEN
T2 sequence (Q03284 whole entry): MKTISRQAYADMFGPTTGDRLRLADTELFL

SMILES	IC50
O=S(=O)(NN=C(c1ccccc1)c1ccccc1)c1ccc2ccccc2c1	Not Active
Cc1cc(S(=O)(=O)NN=C(c2ccccc2)c2ccccc2)c(C)cc1Cl	Not Active
O=[N+]([O-])c1cc(S(=O)(=O)NN=C(c2ccccc2)c2ccccc2)ccc1Cl	Not Active
O=S(=O)(NN=C(c1ccccc1)c1ccccc1)c1cc(Cl)c(Cl)cc1Cl	Not Active
CCCCS(=O)(=O)NN=C(c1ccccc1)c1ccccc1	Not Active
O=[N+]([O-])c1cccc(S(=O)(=O)NN=C(c2ccccc2)c2ccccc2)c1Cl	Not Active
O=[N+]([O-])c1ccccc1S(=O)(=O)NN=C(c1ccccc1)c1ccccc1	Not Active
O=S(=O)(NN=C(c1ccccc1)c1ccccc1)c1ccccc1	Not Active
O=S(=O)(NN=C(c1ccccc1)c1ccccc1)c1ccc(Cl)cc1Cl	Not Active
O=[N+]([O-])c1cccc(S(=O)(=O)NN=C(c2ccccc2)c2ccccc2)c1	Not Active
COc1ccc(S(=O)(=O)NN=C(c2ccccc2)c2ccccc2)c(OC)c1	Not Active
O=[N+]([O-])c1ccc(S(=O)(=O)NN=C(c2ccccc2)c2ccccc2)cc1	Not Active
O=S(=O)(NN=C(c1ccccc1)c1ccccc1)c1ccccc1Cl	Not Active
COc1ccc(S(=O)(=O)NN=C(c2ccccc2)c2ccccc2)cc1	Not Active

target: Bacterial urease (Bacteria) (UniProt Q03282+Q03283+Q03284); assay: Potency index, ratio of acetohydroxamic acid IC50 to test compound IC50 for bacterial urease; type: protein-complex assay
Outline: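 Spectrophotometric urease inhibition assay underlying the IC50s in the ratio, for test compounds and acetohydroxamic acid. Compound pre-incubated with urease (1 U/well) at 30 °C for 15 min. Urea (100 mM) was added and incubation continued at 30 °C. Phenol–nitroprusside and alkaline hypochlorite reagents were added, then 50 min at 30 °C. Ammonia was measured by the Weatherburn method, with absorbance change at 630 nm.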

SMILES	Ratio IC50
O=[N+]([O-])c1ccc(S(=O)(=O)N/N=C(\c2ccccc2)c2ccc(O)cc2)cc1	10
